Laboratory results reported in ChEMBL document CHEMBL1133253, “Improved antibacterial activities of coumarin antibiotics bearing 5',5'-dialkylnoviose: biological activity of RU79115” (Bioorg Med Chem Lett, 2000).
Values after ≈ are worked out from the molar mass of the structure shown.

Tests used:
Enterococcus [1] = test: Minimum inhibitory concentration evaluated against enterococci species resistant to vancomycin [65]*; format: functional
Enterococcus [2] = test: Minimum inhibitory concentration evaluated against enterococci species resistant to vancomycin and teicoplanin [17]*; format: functional
Enterococcus [3] = test: Minimum inhibitory concentration evaluated against enterococci species susceptible to vancomycin [26]*; format: functional
Enterococcus [4] = test: In vitro anti-enterococcal activity against enterococci species resistant to vancomycin [65]* expressed as geometric mean; format: functional
Enterococcus [5] = test: In vitro anti-enterococcal activity against enterococci species resistant to vancomycin and teicoplanin [17]* expressed as geometric mean; format: functional
Enterococcus [6] = test: In vitro anti-enterococcal activity against enterococci species susceptible to vancomycin [26]* expressed as geometric mean; format: functional
Mus musculus [7] = test: Minimum inhibitory concentration of the subcutaneously administered compound evaluated against Staphylococcus aureus HT-18 strain in mice; format: functional
Mus musculus [8] = test: Minimum inhibitory concentration of the subcutaneously administered compound evaluated against […] A1UC1 strain in mice; format: functional
Mus musculus [9] = test: Minimum inhibitory concentration of the subcutaneously administered compound evaluated against vancomycin resistant Enterococci faecium D3AP9 strain in mice; format: functional
Mus musculus [10] = test: Minimum inhibitory concentration of the subcutaneously administered compound evaluated against Enterococci faecalis D2HT6 strain in mice; format: functional
Mus musculus [11] = test: Minimum inhibitory concentration of the subcutaneously administered compound evaluated against Enterococci faecium D3HT7 strain in mice; format: functional
Mus musculus [12] = test: Minimum inhibitory concentration of the subcutaneously administered compound evaluated against […] B1HT3 strain in mice; format: functional
Mus musculus [13] = test: Minimum inhibitory concentration of the subcutaneously administered compound evaluated against Staphylococcus aureus GR56 strain resistant to oxacillin in mice; format: functional
Mus musculus [14] = test: Minimum inhibitory concentration of the subcutaneously administered compound evaluated against vancomycin resistant Enterococci faecium D3HM4 strain in mice; format: functional
Mus musculus [15] = test: Minimum inhibitory concentration of the subcutaneously administered compound evaluated against vancomycin resistant Enterococci faecium D3HT12 strain in mice; format: functional
Mus musculus [16] = test: Protective dose of subcutaneously administered compound against intraperitoneally-induced septicaemia model ([…] B1HT3 strain) in murine; format: functional; conditions: sc, read-out: PD50
Procedure, shortened: (§1)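 Murine septicaemia was induced by intraperitoneal infection, and the compound was given subcutaneously. PD50 was derived by probit analysis.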

Mus musculus [17] = test: Protective dose of subcutaneously administered compound against intraperitoneally-induced septicaemia model (Staphylococcus aureus GR56 strain resistant to oxacillin) in murine; format: functional; conditions: sc, read-out: PD50; procedure, shortened: as §1
Mus musculus [18] = test: Protective dose of subcutaneously administered compound against intraperitoneally-induced septicaemia model (Staphylococcus aureus HT18) in murine; format: functional; conditions: sc, read-out: PD50; procedure, shortened: as §1
pneumococci = test: In vitro anti-streptococcal activity against pneumococci resistant to penicillin [29]* expressed as geometric mean; format: functional
[19] = Minimum inhibitory concentration evaluated against pneumococci resistant to penicillin [29]*; format: functional
Staphylococcus sp. [20] = test: Minimum inhibitory concentration evaluated against Staphylococcus species [91]*; format: functional
Procedure, shortened: (§2)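 Two-fold agar dilution MIC, in µg/mL, against Staphylococcus panels grouped by resistance phenotype (oxacillin and/or ofloxacin resistant). Per-panel values are reported as the geometric mean and MIC90 across strains; the strain count per panel is given in brackets.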

Staphylococcus sp. [21] = test: Minimum inhibitory concentration evaluated against Staphylococcus species resistant to ofloxacin [59]*; format: functional; procedure, shortened: as §2
Staphylococcus sp. [22] = test: Minimum inhibitory concentration evaluated against Staphylococcus species resistant to oxacillin [66]*; format: functional; procedure, shortened: as §2
Staphylococcus sp. [23] = test: Minimum inhibitory concentration evaluated against Staphylococcus species resistant to oxacillin and ofloxacin [47]*; format: functional; procedure, shortened: as §2
Streptococcus sp. [24] = test: In vitro anti-streptococcal activity against Streptococci species (viridans) [25]* expressed as geometric mean; format: functional
Streptococcus sp. [25] = test: In vitro anti-streptococcal activity against Streptococci species [38]* expressed as geometric mean; format: functional
Streptococcus sp. [26] = test: Minimum inhibitory concentration evaluated against Streptococci species (viridans) [25]*; format: functional
Streptococcus sp. [27] = test: Minimum inhibitory concentration evaluated against Streptococci species [38]*; format: functional
Staphylococcus sp. [28] = test: In vitro anti-staphylococcal activity against Staphylococcus species resistant to ofloxacin [59]* expressed as geometric mean; format: functional; procedure, shortened: as §2
Staphylococcus sp. [29] = test: In vitro anti-staphylococcal activity against Staphylococcus species resistant to oxacillin [66]* expressed as geometric mean; format: functional; procedure, shortened: as §2
Staphylococcus sp. [30] = test: In vitro anti-staphylococcal activity against Staphylococcus species resistant to oxacillin and ofloxacin[47]* expressed as geometric mean; format: functional; procedure, shortened: as §2
Mus musculus [31] = test: Protective dose of subcutaneously administered compound against intraperitoneally-induced septicaemia model (vancomycin resistant Enterococci faecium D3HT12 strain ) in murine; format: functional; conditions: sc, read-out: PD50; procedure, shortened: as §1
Mus musculus [32] = test: Protective dose of subcutaneously administered compound against intraperitoneally-induced septicaemia model (Enterococci faecalis D2HT6 strain) in murine; format: functional; conditions: sc, read-out: PD50; procedure, shortened: as §1
Mus musculus [33] = test: Protective dose of subcutaneously administered compound against intraperitoneally-induced septicaemia model (Enterococci faecium D3HT7 strain ) in murine; format: functional; conditions: sc, read-out: PD50; procedure, shortened: as §1
Mus musculus [34] = test: Protective dose of subcutaneously administered compound against intraperitoneally-induced septicaemia model ([…] A1UC1 strain) in murine; format: functional; conditions: sc, read-out: PD50; procedure, shortened: as §1
Mus musculus [35] = test: Protective dose of subcutaneously administered compound against intraperitoneally-induced septicaemia model (vancomycin resistant Enterococci faecium D3AP9 strain ) in murine; format: functional; conditions: sc, read-out: PD50; procedure, shortened: as §1
Mus musculus [36] = test: Protective dose of subcutaneously administered compound against intraperitoneally-induced septicaemia model (vancomycin resistant Enterococci faecium D3HM3 strain ) in murine; format: functional; conditions: sc, read-out: PD50; procedure, shortened: as §1
Mus musculus [37] = test: Protective dose of subcutaneously administered compound against intraperitoneally-induced septicaemia model (vancomycin resistant Enterococci faecium D3HM4 strain ) in murine; format: functional; conditions: sc, read-out: PD50; procedure, shortened: as §1
Staphylococcus sp. [38] = test: In vitro anti-staphylococcal activity against Staphylococcus species [91]* expressed as geometric mean; format: functional
Procedure, shortened: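 Two-fold agar-dilution MICs (µg/mL) were run on a panel of staphylococcal isolates and summarised as the geometric mean across strains.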

Mus musculus [39] = test: Minimum inhibitory concentration of the subcutaneously administered compound evaluated against Staphylococcus aureus HT-18 strain in mice (SC); format: functional
Mus musculus [40] = test: Minimum inhibitory concentration of the subcutaneously administered compound evaluated against Enterococci faecium D3HT7 strain in mice (po); format: functional
Mus musculus [41] = test: Minimum inhibitory concentration of the subcutaneously administered compound evaluated against Streptococcus pyogenes A1UC1 strain in mice (po); format: functional
Mus musculus [42] = test: Minimum inhibitory concentration of the subcutaneously administered compound evaluated against […] B1HT3 strain in mice (po); format: functional
Mus musculus [43] = test: Minimum inhibitory concentration of the subcutaneously administered compound evaluated against vancomycin resistant Enterococci faecium D3HM4 strain in mice (po); format: functional
Mus musculus [44] = test: Minimum inhibitory concentration of the subcutaneously administered compound evaluated against vancomycin resistant Enterococci faecium D3HT12 strain in mice (po); format: functional
Mus musculus [45] = test: Protective dose of subcutaneously administered compound against intraperitoneally-induced septicaemia model (Streptococcus pyogenes A1UC1 strain) in murine; format: functional; conditions: sc, read-out: PD50; procedure, shortened: as §1
Mus musculus [46] = test: Minimum inhibitory concentration of the subcutaneously administered compound evaluated against vancomycin resistant Enterococci faecium D3AP9 strain in mice (po); format: functional
Mus musculus [47] = test: Minimum inhibitory concentration of the subcutaneously administered compound evaluated against vancomycin resistant Enterococci faecium D3HM3 strain in mice (po); format: functional
Mus musculus [48] = test: Minimum inhibitory concentration of the subcutaneously administered compound evaluated against Staphylococcus aureus GR56 strain resistant to oxacillin in mice (sc)

Structure (SMILES)	MIC90 (Enterococcus [1])	MIC90 (Enterococcus [2])	MIC90 (Enterococcus [3])	GM (Enterococcus [4])	GM (Enterococcus [5])	GM (Enterococcus [6])	MIC (Mus musculus [10])	ED50 (Mus musculus [16])	ED50 (Mus musculus [17])	ED50 (Mus musculus [18])	GM (pneumococci)	MIC90 [19]	MIC90 (Staphylococcus sp. [20])	MIC90 (Staphylococcus sp. [21])	MIC90 (Staphylococcus sp. [22])	MIC90 (Staphylococcus sp. [23])	GM (Streptococcus sp. [24])	GM (Streptococcus sp. [25])	MIC90 (Streptococcus sp. [26])	MIC90 (Streptococcus sp. [27])	other results
CC(=O)NC[C@H]1CN(c2ccc(N3CCN(C(=O)CO)CC3)c(F)c2)C(=O)O1 [EPEREZOLID]	1.2 µg/mL (≈ 3.04 µM)	1.2 µg/mL (≈ 3.04 µM)	0.6 µg/mL (≈ 1.52 µM)	0.72	0.43	0.51	0.6 µg/mL (≈ 1.52 µM)	> 50 mg/kg	5 mg/kg	20 mg/kg	0.25	0.3 µg/mL (≈ 0.761 µM)	1.2 µg/mL (≈ 3.04 µM)	1.2 µg/mL (≈ 3.04 µM)	1.2 µg/mL (≈ 3.04 µM)	1.2 µg/mL (≈ 3.04 µM)	0.39	0.52	1.2 µg/mL (≈ 3.04 µM)	0.6 µg/mL (≈ 1.52 µM)	MIC (Mus musculus [7]): 0.6 µg/mL (≈ 1.52 µM); MIC (Mus musculus [8]): < 0.15 µg/mL; MIC (Mus musculus [9]): 1.2 µg/mL (≈ 3.04 µM); MIC (Mus musculus [11]): 0.6 µg/mL (≈ 1.52 µM); MIC (Mus musculus [12]): 0.6 µg/mL (≈ 1.52 µM); MIC (Mus musculus [13]): 1.2 µg/mL (≈ 3.04 µM); MIC (Mus musculus [14]): 0.3 µg/mL (≈ 0.761 µM); MIC (Mus musculus [15]): 0.3 µg/mL (≈ 0.761 µM); GM (Staphylococcus sp. [28]): 0.71; GM (Staphylococcus sp. [29]): 0.73; GM (Staphylococcus sp. [30]): 0.72; ED50 (Mus musculus [31]): 1.5 mg/kg; ED50 (Mus musculus [32]): 6.4 mg/kg; ED50 (Mus musculus [33]): 3 mg/kg; ED50 (Mus musculus [34]): 22.8 mg/kg; ED50 (Mus musculus [35]): 8.7 mg/kg; ED50 (Mus musculus [36]): 2.8 mg/kg; ED50 (Mus musculus [37]): 27.2 mg/kg; GM (Staphylococcus sp. [38]): 0.74
CN[C@H](CC(C)C)C(=O)N[C@H]1C(=O)N[C@@H](CC(N)=O)C(=O)N[C@H]2C(=O)N[C@H]3C(=O)N[C@H](C(=O)N[C@H](C(=O)O)c4cc(O)cc(O)c4-c4cc3ccc4O)[C@H](O)c3ccc(c(Cl)c3)Oc3cc2cc(c3O[C@@H]2O[C@H](CO)[C@@H](O)[C@H](O)[C@H]2O[C@H]2C[C@](C)(N)[C@H](O)[C@H](C)O2)Oc2ccc(cc2Cl)[C@H]1O [VANCOMYCIN]	> 20 µg/mL	> 20 µg/mL	0.6 µg/mL (≈ 0.414 µM)	23.7	36.9	0.75	2.5 µg/mL (≈ 1.73 µM)	17.2 mg/kg	4 mg/kg	7.8 mg/kg	0.24	0.3 µg/mL (≈ 0.207 µM)	2.5 µg/mL (≈ 1.73 µM)	2.5 µg/mL (≈ 1.73 µM)	2.5 µg/mL (≈ 1.73 µM)	2.5 µg/mL (≈ 1.73 µM)	0.4	0.35	0.6 µg/mL (≈ 0.414 µM)	0.6 µg/mL (≈ 0.414 µM)	MIC (Mus musculus [39]): 1.2 µg/mL (≈ 0.828 µM); MIC (Mus musculus [40]): 2.5 µg/mL (≈ 1.73 µM); MIC (Mus musculus [41]): 0.6 µg/mL (≈ 0.414 µM); MIC (Mus musculus [42]): 0.3 µg/mL (≈ 0.207 µM); MIC (Mus musculus [43]): > 40 µg/mL; MIC (Mus musculus [44]): > 40 µg/mL; ED50 (Mus musculus [45]): < 1.5 mg/kg; ED50 (Mus musculus [31]): > 50 mg/kg; ED50 (Mus musculus [32]): 16.7 mg/kg; ED50 (Mus musculus [33]): 8.7 mg/kg; ED50 (Mus musculus [35]): > 50 mg/kg; ED50 (Mus musculus [36]): > 50 mg/kg; ED50 (Mus musculus [37]): > 50 mg/kg; MIC (Mus musculus [46]): > 40 µg/mL; MIC (Mus musculus [47]): > 40 µg/mL; MIC (Mus musculus [48]): 1.2 µg/mL (≈ 0.828 µM)
